The source made the active and inactive calls. The calls are words filed in the database; no cut-off is given here.
Key:
[1] = Binding affinity to human PD1 (34-150 residues) extracellular domain C93S mutant expressed in Escherichia coli BL21 (DE3) incubated for 2 hrs by TR-FRET assay
[2] = species on record: Homo sapiens; test: Binding affinity to 15N labelled human PD1 N66A mutant assessed as induction of dissociation of PD-1 N66A mutant/PDL1 complex by w-AIDA-NMR 2D assay
In short: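 Uniformly 15N-labelled hPD-1 N66A mutant, expressed in bacteria grown at 28 °C in M9 medium with 15NH4Cl as the sole nitrogen source and induced with 1 mM IPTG. Protein was refolded from inclusion bodies and purified by size-exclusion chromatography in 25 mM sodium phosphate pH 6.4, 100 mM NaCl. 1H–15N signals were followed by SOFAST HMQC.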

[3] = species on record: Homo sapiens; test: Binding affinity to 15N labelled human PD1 N66A mutant assessed as induction of dissociation of PD-1 N66A mutant/PDL1 complex by w-AIDA-NMR 1D assay
[4] = target: T1, Programmed cell death protein 1/Programmed cell death 1 ligand 1 (Homo sapiens, UniProt Q15116+Q9NZQ7); test: (§1) Inhibition of hPD-1/hPD-L1 immune checkpoint using PD-L1 expressing human aAPCs and PD-1 expressing human Jurkat cells assessed as activation of effector Jurkat T cells incubated for 6 hrs by luciferase reporter gene based immune checkpoint blockade cell-based assay
In short: (§2)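 CHO-K1 aAPCs expressing hPD-L1 and a TCR ligand were seeded at 10 000/well 17 h ahead. Compounds were serially diluted 2.5-fold in DMSO, then 1000-fold into RPMI with 1% FBS (0.1% DMSO final). Jurkat hPD-1 NFAT-RE luciferase effector cells were added at 20 000/well for 6 h. Bio-Glo luminescence was read as fold induction over DMSO controls. EC50 came from Hill fits with the durvalumab maximum as the ceiling. Mean ± SEM, 4–7 experiments.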

[5] = target: T1, Programmed cell death protein 1/Programmed cell death 1 ligand 1; test: Inhibition of hPD-1/hPD-L1 immune checkpoint using PD-L1 expressing human aAPCs and PD-1 expressing human Jurkat cells assessed as activation of effector Jurkat T cells at 0.01 to 100 uM incubated for 6 hrs by luciferase reporter gene based immune checkpoint blockade cell-based assay; settings: dose microM 0.01-100, time 6.0 hrs; in short: as §2
[6] = target: Programmed cell death 1 ligand 1 (Mus musculus) (UniProt Q9EP73); test: Binding affinity to mouse PD1-L1 (19-134 residues) expressed in Escherichia coli BL21 (DE3) incubated for 1 hr by MST analysis
[7] = target: Programmed cell death protein 1/Programmed cell death 1 ligand 1 (Homo sapiens, UniProt Q9NZQ7); test: as §1; in short: as §2
[8] = system: Jurkat; test: Toxicity in human Jurkat cells assessed as reduction in cell viability at 40 uM incubated for 24 hrs relative to control; format: cell-based
[9] = system: PBMC; test: Effect on CD69 expression in human PBMC; format: functional
In short: (§3)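 PBMCs from healthy donors were isolated by density-gradient centrifugation. They were added at 400 000 cells/well onto preseeded CHO-K1 hPD-L1 aAPCs and cultured 48 h with compound, DMSO or atezolizumab (5 μg/mL). Cells were detached and stained 20 min at room temperature for CD69, CD4, CD8 and PD-1, then analysed by flow cytometry. Values are mean ± SD of three independent experiments with different donors; Student's t test.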

[10] = target: T1, Programmed cell death protein 1/Programmed cell death 1 ligand 1; test: Inhibition of PD-1/PD-L1 immune checkpoint using PD-L1 expressing human aAPCs and PD-1 expressing human PBMC assessed as increase in PD-1 receptor expression on surface of CD8+ T cells incubated for 48 hrs by flow cytometry; in short: as §3
[11] = target: T1, Programmed cell death protein 1/Programmed cell death 1 ligand 1; test: Inhibition of PD-1/PD-L1 immune checkpoint using PD-L1 expressing human aAPCs and PD-1 expressing human PBMC assessed as increase in PD-1 receptor expression on surface of CD4+ T cells incubated for 48 hrs by flow cytometry; in short: as §3
[12] = system: Jurkat; test: Toxicity in human Jurkat cells at >100 uM incubated for 24 hrs; format: cell-based
[13] = target: T1, Programmed cell death protein 1/Programmed cell death 1 ligand 1; test: Inhibition of hPD-1/hPD-L1 immune checkpoint using PD-L1 expressing human aAPCs and PD-1 expressing human Jurkat cells assessed as activation of effector Jurkat T cells at 50 uM incubated for 6 hrs by luciferase reporter gene based immune checkpoint blockade cell-based assay relative to control; in short: as §2
[14] = target: Programmed cell death 1 ligand 1 (Homo sapiens) (UniProt Q9NZQ7); test: Binding affinity to human PD-L1 (18 to 134 residues) assessed as induction of protein dimerization by 1H NMR method
[15] = Binding affinity to Fc-tagged human PD-1 assessed as induction of dissociation of PD-1 N66A mutant/His-and Fc-tagged human PD-L1complex pre-incubated for 30 mins with PDL1 and measured after 1 hr by competitive ELISA
[16] = Solubility in water; format: physicochemical; settings: buffer
[17] = Solubility in DMSO; format: physicochemical

Chain of Programmed cell death 1 ligand 1 (Mus musculus) (Q9EP73 whole entry, the tested form may be a part): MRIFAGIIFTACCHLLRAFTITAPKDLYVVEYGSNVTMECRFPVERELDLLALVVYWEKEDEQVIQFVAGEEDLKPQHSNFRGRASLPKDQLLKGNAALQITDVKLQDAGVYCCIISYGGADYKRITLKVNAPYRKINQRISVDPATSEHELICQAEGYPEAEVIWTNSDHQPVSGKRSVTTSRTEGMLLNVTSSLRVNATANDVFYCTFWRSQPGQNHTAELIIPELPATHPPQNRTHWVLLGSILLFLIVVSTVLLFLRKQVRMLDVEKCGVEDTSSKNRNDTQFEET
Chain of Programmed cell death protein 1/Programmed cell death 1 ligand 1 (Homo sapiens, UniProt Q9NZQ7) (Q15116 whole entry): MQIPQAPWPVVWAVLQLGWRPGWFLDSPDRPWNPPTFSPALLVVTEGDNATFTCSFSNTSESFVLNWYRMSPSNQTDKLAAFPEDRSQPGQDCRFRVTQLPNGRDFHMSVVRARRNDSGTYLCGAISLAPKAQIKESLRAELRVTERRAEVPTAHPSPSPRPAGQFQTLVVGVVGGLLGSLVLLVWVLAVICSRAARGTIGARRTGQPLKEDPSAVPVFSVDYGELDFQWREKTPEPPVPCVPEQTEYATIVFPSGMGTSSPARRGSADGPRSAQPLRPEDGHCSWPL
Chain of Programmed cell death protein 1/Programmed cell death 1 ligand 1 (Homo sapiens, UniProt Q9NZQ7) (Q9NZQ7 whole entry): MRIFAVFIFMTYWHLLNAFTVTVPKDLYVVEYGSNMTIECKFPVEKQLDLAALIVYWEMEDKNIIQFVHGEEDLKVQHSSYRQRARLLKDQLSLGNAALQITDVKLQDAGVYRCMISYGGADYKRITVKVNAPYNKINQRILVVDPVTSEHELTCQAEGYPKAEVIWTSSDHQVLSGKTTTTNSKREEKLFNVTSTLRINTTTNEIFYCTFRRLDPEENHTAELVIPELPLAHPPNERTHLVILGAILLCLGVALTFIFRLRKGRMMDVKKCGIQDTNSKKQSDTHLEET
T1 sequence (Q15116 whole entry): as the sequence (Q15116 whole entry) above
T1 sequence (Q9NZQ7 whole entry): as the sequence (Q9NZQ7 whole entry) above
Chain of Programmed cell death 1 ligand 1 (Homo sapiens) (Q9NZQ7 whole entry, the tested form may be a part): as the sequence (Q9NZQ7 whole entry) above

SMILES | IC50 [1] [µM] | other results
OCc1cccc(-c2ccccc2)c1F | 55.9 | Activity [2]: Active; Activity [3]: Active
N#Cc1ccc(-c2cccc(CBr)c2Br)cc1 | 66.3 | –
Cc1c(COc2ccc(CN3CCCC[C@H]3C(=O)O)cc2)cccc1-c1ccccc1 | – | Activity [6]: inactive; Activity [5]: Active
O=C(O)[C@@H]1C[C@H](O)CN1Cc1ccc(OCc2cccc(-c3ccccc3)c2-c2ccccc2)c(Br)c1 | 29.4 | –
O=Cc1cc(Cl)c(OCc2cccc(-c3ccccc3)c2-c2ccccc2)cc1O | > 100 | –
O=Cc1ccc(OCc2cccc(-c3ccccc3)c2-c2ccccc2)c(Br)c1 | > 100 | –
O=C(O)[C@@H]1CCCCN1Cc1ccc(OCc2cccc(-c3ccc4c(c3)OCCO4)c2Br)c(Br)c1 | 0.401 | EC50 [7]: > 40 µM; Activity [5]: Active
COC(=O)c1ccc(OCc2cccc(-c3ccccc3)c2Br)c(Br)c1 | 28.6 | –
Cc1c(COc2cc(OCc3cccc(C#N)c3)c(CN3C[C@H](O)C[C@@H]3C(=O)O)cc2Cl)cccc1-c1ccc2c(c1)OCCO2 | – | Activity [8]: 50%; Activity [6]: inactive
BrCc1cccc(-c2ccccc2)c1Br | 50.7 | Activity [2]: Active; Activity [3]: Active
COc1cc(C=O)ccc1OCc1cccc(-c2ccccc2)c1Br | > 100 | –
O=C(O)[C@@H]1CCCCN1Cc1ccc(OCc2cccc(-c3cccc(F)c3)c2Br)c(Br)c1 | 0.0653 | –
O=S1(=O)CCN(Cc2ccc(OCc3cccc(-c4cccc(F)c4)c3Br)c(Br)c2)CC1 | 4.24 | –
N#Cc1cc(COc2cc(OCc3cccc(-c4ccccc4)c3Br)c(Cl)cc2CN2C[C@@H](O)C[C@H]2C(=O)O)ccn1 | 0.0039 | solubility [16]: Insoluble; solubility [17]: Insoluble; EC50 [7]: 12.2 µM; Activity [5]: Active; Activity [14]: Active
N#Cc1ccc(-c2cccc(COc3ccc(C=O)cc3Br)c2Br)cc1 | > 100 | –
BrCc1cccc(-c2ccc3c(c2)OCCO3)c1Br | 64.4 | –
Cc1cc(C=O)ccc1OCc1cccc(-c2ccccc2)c1Br | 50 | –

Now from value to compound, other results behind:

IC50 [1] [µM] | SMILES | other results
35.4 | O=Cc1ccc(OCc2cccc(-c3ccc4c(c3)OCCO4)c2Br)c(Br)c1 | –
> 100 | O=Cc1cc(Cl)c(OCc2cccc(-c3ccccc3)c2Br)cc1O | –
> 100 | OCc1cccc(-c2ccccc2)c1-c1ccccc1 | –
0.107 | CC(=O)NCCNCc1ccc(OCc2cccc(-c3cccc(F)c3)c2Br)c(Br)c1 | –
> 100 | OCc1cccc(OCc2cccc(-c3cccc(F)c3)c2Br)c1 | –
29.4 | N#Cc1cc(COc2cc(OCc3cccc(-c4ccccc4)c3Br)c(Cl)cc2C=O)ccn1 | EC50 [4]: > 40 µM; Activity [5]: Active
0.552 | N#Cc1cccc(COc2cc(OCc3cccc(-c4ccccc4)c3Br)c(Cl)cc2C=O)c1 | EC50 [4]: > 40 µM; Activity [5]: Active
50 | O=Cc1ccc(OCc2cccc(-c3ccccc3)c2Br)cc1 | –
22.3 | O=S1(=O)CCN(Cc2cccc(OCc3cccc(-c4cccc(F)c4)c3Br)c2)CC1 | –
> 100 | O=Cc1ccc(OCc2cccc(-c3ccc4c(c3)OCCO4)c2F)c(Br)c1 | –
0.0227 | CC(=O)NCCNCc1ccc(OCc2cccc(-c3ccc4c(c3)OCCO4)c2F)c(Br)c1 | –
0.015 | O=C(O)[C@@H]1CCCCN1Cc1ccc(OCc2cccc(-c3ccccc3)c2Br)cc1 | Activity [9]: inactive; Activity [6]: inactive; inhibition [10]: Active; inhibition [11]: Active; Activity [12]: Non-Toxic; EC50 [7]: 6.6 µM; fold change (FC) [13]: 2.1; Activity [5]: Active; Activity [14]: Active; IC50 [15]: 0.00147 µM
5.11 | CC(=O)NCCNCc1ccc(OCc2cccc(-c3ccc(C#N)cc3)c2Br)c(Br)c1 | –
23.8 | N#Cc1cc(COc2cc(OCc3cccc(-c4ccccc4)c3-c3ccccc3)c(Cl)cc2C=O)ccn1 | EC50 [4]: > 40 µM; Activity [5]: Active
50 | O=Cc1ccc(OCc2cccc(-c3ccccc3)c2Br)c(Br)c1 | –
55.5 | OCc1cccc(-c2ccc3c(c2)OCCO3)c1F | –
100 | Fc1cccc(-c2cccc(CBr)c2Br)c1 | –
55 | O=Cc1ccc(OCc2cccc(-c3cccc(F)c3)c2Br)c(Br)c1 | –
